Experimental data reported in ChEMBL document CHEMBL4400523, “Synthesis of novel pyrido[1,2-c]pyrimidine derivatives with rigidized tryptamine moiety as potential SSRI and 5-HT1A receptor ligands” (Eur J Med Chem, 2019).
Activity calls are given as the source filed them. No cut-off for these calls is given here.

Experiments:
[1] = target: T1, 5-hydroxytryptamine receptor 1A (Homo sapiens, UniProt P08908); experiment: Displacement of [3H]-8-OH-DPAT from recombinant human 5HT1A receptor expressed in CHO cell membranes measured after 60 mins by microbeta scintillation counting analysis
T1 sequence (P08908 whole entry): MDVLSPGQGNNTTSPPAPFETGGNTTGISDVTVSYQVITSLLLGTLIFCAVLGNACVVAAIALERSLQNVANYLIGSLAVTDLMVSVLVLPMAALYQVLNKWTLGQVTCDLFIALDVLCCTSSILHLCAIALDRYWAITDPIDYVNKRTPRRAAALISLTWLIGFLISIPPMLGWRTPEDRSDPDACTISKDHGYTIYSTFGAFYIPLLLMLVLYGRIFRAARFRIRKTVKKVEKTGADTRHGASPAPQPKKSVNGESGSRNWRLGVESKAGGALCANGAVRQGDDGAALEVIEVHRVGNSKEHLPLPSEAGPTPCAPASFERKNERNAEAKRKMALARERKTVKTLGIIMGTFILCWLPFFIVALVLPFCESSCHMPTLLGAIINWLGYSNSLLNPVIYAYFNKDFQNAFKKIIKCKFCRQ

[2] = target: Sodium-dependent serotonin transporter (Rattus norvegicus, UniProt P31652); experiment: Displacement of [3H]-citalopram from SERT in rat cortex tissue measured after 60 mins by microbeta scintillation counting analysis
Procedure, shortened: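 Rat cortex tissue suspension with 1.0 nM [3H]-citalopram in 50 mM Tris pH 7.7, 150 mM NaCl, 5 mM KCl. Incubated 60 min at 24 °C, in duplicate. GF/B filtration, scintillation counting. One-site fit, Ki via Cheng–Prusoff with in-house Kd.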

[3] = target: 5-hydroxytryptamine receptor 2A (Homo sapiens, UniProt P28223); experiment: Displacement of [3H]-ketanserin from recombinant human 5HT2A receptor expressed in HEK293 cells measured after 1.5 hrs by microbeta scintillation counting analysis; format: cell-based
[4] = target: 5-hydroxytryptamine receptor 6 (Homo sapiens, UniProt P50406); experiment: Displacement of [3H]-LSD from recombinant human 5HT6 receptor expressed in HEK293 cells measured after 1 hr by microbeta scintillation counting analysis; format: cell-based
[5] = target: 5-hydroxytryptamine receptor 7 (Homo sapiens, UniProt P34969); experiment: Displacement of [3H]-5-CT from recombinant human 5HT7 receptor expressed in HEK293 cells measured after 1 hr by microbeta scintillation counting analysis; format: cell-based
D(2) dopamine receptor = D(2) dopamine receptor (Homo sapiens, UniProt P14416); experiment: Displacement of [3H]-raclopride from recombinant human D2 receptor expressed in HEK293 cells measured after 1 hr by microbeta scintillation counting analysis; format: cell-based
Mus musculus [6] = experiment: Induction of hypothermia in CD-1 mouse assessed as change in body temperature at 5 mg/kg, ip measured after 30 mins by thermometric method; format: functional, organism-based
Procedure, shortened: (§1)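 Male CD-1 mice (23–40 g), 6–8 per dose, given compound ip in 10% aqueous DMSO (10 mL/kg). Rectal temperature was read by thermometer 30, 60, 90 and 120 min after dosing. Results are expressed as change from basal temperature at experiment start. Analysis by Dunnett's test.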

Mus musculus [7] = experiment: Induction of hypothermia in CD-1 mouse assessed as change in body temperature at 20 mg/kg, ip measured after 30 mins by thermometric method; format: functional, organism-based; procedure, shortened: as §1
Mus musculus [8] = experiment: Induction of hypothermia in CD-1 mouse assessed as change in body temperature at 5 mg/kg, ip measured after 60 mins by thermometric method; format: functional, organism-based; procedure, shortened: as §1
Mus musculus [9] = experiment: Induction of hypothermia in CD-1 mouse assessed as change in body temperature at 20 mg/kg, ip measured after 60 mins by thermometric method; format: functional, organism-based; procedure, shortened: as §1
Mus musculus [10] = experiment: Induction of hypothermia in CD-1 mouse assessed as change in body temperature at 5 mg/kg, ip measured after 90 mins by thermometric method; format: functional, organism-based; procedure, shortened: as §1
Mus musculus [11] = experiment: Induction of hypothermia in CD-1 mouse assessed as change in body temperature at 20 mg/kg, ip measured after 90 mins by thermometric method; format: functional, organism-based; procedure, shortened: as §1
Mus musculus [12] = experiment: Induction of hypothermia in CD-1 mouse assessed as change in body temperature at 5 mg/kg, ip measured after 120 mins by thermometric method; format: functional, organism-based; procedure, shortened: as §1
Mus musculus [13] = experiment: Induction of hypothermia in CD-1 mouse assessed as change in body temperature at 20 mg/kg, ip measured after 120 mins by thermometric method; format: functional, organism-based; procedure, shortened: as §1
Mus musculus [14] = experiment: Induction of hypothermia in CD-1 mouse assessed as change in body temperature at 20 mg/kg, ip measured after 30 mins in presence of WAY100635 by thermometric method; format: functional, organism-based
Mus musculus [15] = experiment: Induction of hypothermia in CD-1 mouse assessed as change in body temperature at 20 mg/kg, ip measured after 60 mins in presence of WAY100635 by thermometric method; format: functional, organism-based
[16] = Half life in human liver microsomes at 1 uM by LC-MS analysis; format: ADME, Microsome
Procedure, shortened: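 Compound at 1 μM incubated at 37 °C with 1 mg/mL pooled human liver microsomes and 100 μM NADPH in 0.1 M potassium phosphate pH 7.4, after 5-min preincubation. Samples taken at 0, 5, 10, 15, 30 min and quenched in ice-cold acetonitrile with buspirone internal standard. No-NADPH controls were run. Parent measured by LC-ESI(+)-MS of [M+H+]; half-life reported.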

Mus musculus [17] = experiment: Inhibition of 8-OH-DPAT-induced hypothermia in CD-1 mouse assessed change in body temperature at 20 mg/kg, ip measured after 15 mins by thermometric method (reference value: -1.9 +/- 0.2 deg C); format: functional, organism-based
Mus musculus [18] = experiment: Inhibition of 8-OH-DPAT-induced hypothermia in CD-1 mouse assessed change in body temperature at 20 mg/kg, ip measured after 30 mins by thermometric method (reference value: -2.4 +/- 0.2 deg C); format: functional, organism-based
Mus musculus [19] = experiment: Inhibition of 8-OH-DPAT-induced hypothermia in CD-1 mouse assessed change in body temperature at 20 mg/kg, ip measured after 45 mins by thermometric method (reference value: -2.6 +/- 0.2 deg C); format: functional, organism-based
Mus musculus [20] = experiment: Inhibition of 8-OH-DPAT-induced hypothermia in CD-1 mouse assessed change in body temperature at 20 mg/kg, ip measured after 60 mins by thermometric method (reference value: -2.4 +/- 0.3 deg C); format: functional, organism-based
Mus musculus [21] = experiment: Antidepressant-like activity in CD-1 mouse assessed as decrease in immobility time at 20 mg/kg, ip measured after 30 mins by forced swim test; format: functional, organism-based
Procedure, shortened: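 Male CD-1 mice (23–40 g), 6–8 per dose, given test agent ip in 10% aqueous DMSO (10 mL/kg) 30 min before test. Mice were placed singly in glass cylinders (25 cm high, 10 cm diameter) holding 20 cm water at 23 °C for 6 min. Immobility (passive floating) was timed over the last 4 min after a 2-min adaptation. Analysis by Dunnett's test.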

Chain of 5-hydroxytryptamine receptor 2A (P28223 whole entry): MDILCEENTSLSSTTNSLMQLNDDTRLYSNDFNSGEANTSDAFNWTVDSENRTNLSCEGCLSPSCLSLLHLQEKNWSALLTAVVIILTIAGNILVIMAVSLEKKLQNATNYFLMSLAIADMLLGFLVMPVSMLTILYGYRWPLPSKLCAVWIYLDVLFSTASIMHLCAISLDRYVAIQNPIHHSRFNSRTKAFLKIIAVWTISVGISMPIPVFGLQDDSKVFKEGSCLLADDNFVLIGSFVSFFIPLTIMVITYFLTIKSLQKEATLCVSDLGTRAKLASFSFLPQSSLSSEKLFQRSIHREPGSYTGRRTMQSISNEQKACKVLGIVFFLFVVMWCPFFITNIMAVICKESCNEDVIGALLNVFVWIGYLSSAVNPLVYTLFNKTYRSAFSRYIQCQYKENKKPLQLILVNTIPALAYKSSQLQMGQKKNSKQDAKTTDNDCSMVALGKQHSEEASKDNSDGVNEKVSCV
Chain of 5-hydroxytryptamine receptor 7 (P34969 whole entry): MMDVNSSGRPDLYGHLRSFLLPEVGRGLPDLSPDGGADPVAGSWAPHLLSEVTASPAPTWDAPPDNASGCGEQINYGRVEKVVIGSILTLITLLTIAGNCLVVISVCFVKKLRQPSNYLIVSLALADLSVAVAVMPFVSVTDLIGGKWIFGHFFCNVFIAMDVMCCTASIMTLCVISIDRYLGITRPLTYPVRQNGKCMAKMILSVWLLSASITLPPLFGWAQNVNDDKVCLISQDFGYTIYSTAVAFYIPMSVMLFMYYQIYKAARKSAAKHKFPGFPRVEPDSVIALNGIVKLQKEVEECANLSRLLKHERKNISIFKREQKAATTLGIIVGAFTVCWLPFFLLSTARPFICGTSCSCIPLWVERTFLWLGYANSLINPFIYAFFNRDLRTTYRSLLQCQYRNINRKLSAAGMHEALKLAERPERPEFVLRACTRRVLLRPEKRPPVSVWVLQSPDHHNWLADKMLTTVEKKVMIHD
Chain of Sodium-dependent serotonin transporter (P31652 whole entry): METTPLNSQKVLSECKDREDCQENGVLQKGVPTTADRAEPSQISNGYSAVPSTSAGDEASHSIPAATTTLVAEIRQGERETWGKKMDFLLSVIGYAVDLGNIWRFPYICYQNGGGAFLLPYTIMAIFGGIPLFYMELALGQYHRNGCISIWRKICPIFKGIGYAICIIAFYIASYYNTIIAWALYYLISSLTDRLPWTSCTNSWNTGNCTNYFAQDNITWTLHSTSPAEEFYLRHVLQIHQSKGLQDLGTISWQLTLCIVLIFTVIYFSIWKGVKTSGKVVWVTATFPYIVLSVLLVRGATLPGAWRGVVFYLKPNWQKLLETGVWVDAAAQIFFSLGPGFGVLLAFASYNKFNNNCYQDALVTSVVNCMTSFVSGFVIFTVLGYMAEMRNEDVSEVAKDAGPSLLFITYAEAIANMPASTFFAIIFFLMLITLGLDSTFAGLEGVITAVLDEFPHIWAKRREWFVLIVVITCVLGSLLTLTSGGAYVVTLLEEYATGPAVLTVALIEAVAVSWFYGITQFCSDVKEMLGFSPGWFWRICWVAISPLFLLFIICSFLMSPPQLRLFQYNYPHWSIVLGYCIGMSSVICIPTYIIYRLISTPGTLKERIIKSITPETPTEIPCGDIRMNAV
Chain of D(2) dopamine receptor (P14416 whole entry): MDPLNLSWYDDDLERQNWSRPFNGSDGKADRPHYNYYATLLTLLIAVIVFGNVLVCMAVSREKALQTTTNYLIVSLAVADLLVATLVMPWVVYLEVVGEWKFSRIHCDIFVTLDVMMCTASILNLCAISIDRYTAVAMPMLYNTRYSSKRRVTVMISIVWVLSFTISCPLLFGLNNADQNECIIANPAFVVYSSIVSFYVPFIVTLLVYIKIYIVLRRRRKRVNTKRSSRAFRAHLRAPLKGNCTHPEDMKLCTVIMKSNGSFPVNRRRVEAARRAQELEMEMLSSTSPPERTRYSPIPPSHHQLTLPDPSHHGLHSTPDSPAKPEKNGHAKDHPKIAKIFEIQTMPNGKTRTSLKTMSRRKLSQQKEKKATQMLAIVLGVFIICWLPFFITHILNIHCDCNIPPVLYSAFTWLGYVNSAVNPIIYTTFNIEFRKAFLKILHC
Chain of 5-hydroxytryptamine receptor 6 (P50406 whole entry): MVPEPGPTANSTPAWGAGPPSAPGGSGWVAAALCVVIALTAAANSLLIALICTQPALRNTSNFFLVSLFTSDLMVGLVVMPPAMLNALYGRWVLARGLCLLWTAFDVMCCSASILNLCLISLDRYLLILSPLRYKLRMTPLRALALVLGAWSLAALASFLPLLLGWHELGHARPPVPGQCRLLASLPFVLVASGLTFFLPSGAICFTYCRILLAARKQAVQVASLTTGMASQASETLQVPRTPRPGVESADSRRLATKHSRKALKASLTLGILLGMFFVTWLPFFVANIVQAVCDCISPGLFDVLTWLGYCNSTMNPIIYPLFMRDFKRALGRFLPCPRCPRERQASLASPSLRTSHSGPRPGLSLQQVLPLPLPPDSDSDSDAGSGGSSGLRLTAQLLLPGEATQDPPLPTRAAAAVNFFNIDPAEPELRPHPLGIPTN

Structure (SMILES)	Ki [1]	Ki [2]	other results
Cc1ccc(-c2c(=O)n(CCCCN3CCCC(c4c[nH]c5ccccc45)C3)c(=O)n3ccccc23)cc1 (stereo not given)	0.063 µM	0.207 µM	
Cc1ccccc1-c1c(=O)n(CCCCN2CCCC(c3c[nH]c4ccccc34)C2)c(=O)n2ccccc12 (stereo not given)	0.102 µM	0.076 µM	
COc1ccc2[nH]cc(C3CCCN(CCCCn4c(=O)c(-c5ccccc5F)c5ccccn5c4=O)C3)c2c1 (stereo not given)	0.13 µM	1.67 µM	
O=c1c(-c2ccc(F)cc2)c2ccccn2c(=O)n1CCCCN1CCCC(c2c[nH]c3ccc(F)cc23)C1 (stereo not given)	0.147 µM	0.03 µM	
COc1ccccc1-c1c(=O)n(CCCCN2CCCC(c3c[nH]c4ccc(F)cc34)C2)c(=O)n2ccccc12 (stereo not given)	0.08 µM	0.118 µM	
O=c1c(-c2ccccc2F)c2ccccn2c(=O)n1CCCCN1CCCC(c2c[nH]c3ccc(F)cc23)C1 (stereo not given)	0.218 µM	0.115 µM	
COc1ccc2[nH]cc(C3CCCN(CCCCn4c(=O)c(-c5ccccc5OC)c5ccccn5c4=O)C3)c2c1 (stereo not given)	0.069 µM	0.386 µM	
COc1ccc2[nH]cc(C3CCCN(CCCCn4c(=O)c(-c5ccc(Cl)cc5)c5ccccn5c4=O)C3)c2c1 (stereo not given)	0.257 µM	0.49 µM	
Cc1ccccc1-c1c(=O)n(CCCCN2CCCC(c3c[nH]c4ccc(F)cc34)C2)c(=O)n2ccccc12 (stereo not given)	0.376 µM	0.338 µM	
COc1ccccc1-c1c(=O)n(CCCCN2CCCC(c3c[nH]c4ccccc34)C2)c(=O)n2ccccc12 (stereo not given)	0.132 µM	0.411 µM	
COc1ccc(-c2c(=O)n(CCCCN3CCCC(c4c[nH]c5ccc(F)cc45)C3)c(=O)n3ccccc23)cc1 (stereo not given)	0.14 µM	0.027 µM	
COc1ccc2[nH]cc(C3CCCN(CCCCn4c(=O)c(-c5ccc(F)cc5)c5ccccn5c4=O)C3)c2c1 (stereo not given)	0.281 µM	0.192 µM	

Now from value to compound, other results behind:

Ki [1]	Ki [2]	Structure (SMILES)	other results
0.05 µM	0.103 µM	O=c1c(-c2ccccc2Cl)c2ccccn2c(=O)n1CCCCN1CCCC(c2c[nH]c3ccccc23)C1 (stereo not given)	
0.053 µM	0.24 µM	O=c1c(-c2ccccc2F)c2ccccn2c(=O)n1CCCCN1CCCC(c2c[nH]c3ccccc23)C1 (stereo not given)	
0.294 µM	0.082 µM	O=c1c(-c2ccc(Cl)cc2)c2ccccn2c(=O)n1CCCCN1CCCC(c2c[nH]c3ccccc23)C1 (stereo not given)	
0.176 µM	0.459 µM	COc1ccc2[nH]cc(C3CCCN(CCCCn4c(=O)c(-c5ccccc5Cl)c5ccccn5c4=O)C3)c2c1 (stereo not given)	
0.261 µM	0.248 µM	COc1ccc2[nH]cc(C3CCCN(CCCCn4c(=O)c(-c5ccccc5)c5ccccn5c4=O)C3)c2c1 (stereo not given)	
0.136 µM	0.135 µM	Cc1ccc(-c2c(=O)n(CCCCN3CCCC(c4c[nH]c5ccc(F)cc45)C3)c(=O)n3ccccc23)cc1 (stereo not given)	
0.042 µM	0.041 µM	COc1ccc(-c2c(=O)n(CCCCN3CCCC(c4c[nH]c5ccccc45)C3)c(=O)n3ccccc23)cc1 (stereo not given)	Ki [3]: 0.021 µM; Ki [4]: 1.71 µM; Ki [5]: 1.92 µM; Ki (D(2) dopamine receptor): 1.13 µM; deltaT (Mus musculus [6]): 0.3 °C; deltaT (Mus musculus [7]): -1.6 °C; deltaT (Mus musculus [8]): 0.4 °C; deltaT (Mus musculus [9]): 0.3 °C; deltaT (Mus musculus [10]): 0.4 °C; deltaT (Mus musculus [11]): 0 °C; deltaT (Mus musculus [12]): 0.5 °C; deltaT (Mus musculus [13]): 0.3 °C; deltaT (Mus musculus [14]): -1.4 °C; deltaT (Mus musculus [15]): -0.7 °C; half-life at 1 µM [16]: 7.4 min
0.476 µM	0.087 µM	COc1ccc2[nH]cc(C3CCCN(CCCCn4c(=O)c(-c5ccccc5C)c5ccccn5c4=O)C3)c2c1 (stereo not given)	
0.378 µM	0.255 µM	O=c1c(-c2ccccc2Cl)c2ccccn2c(=O)n1CCCCN1CCCC(c2c[nH]c3ccc(F)cc23)C1 (stereo not given)	
0.046 µM	0.046 µM	O=c1c(-c2ccc(F)cc2)c2ccccn2c(=O)n1CCCCN1CCCC(c2c[nH]c3ccccc23)C1 (stereo not given)	Ki [3]: 0.435 µM; Ki [4]: 0.697 µM; Ki [5]: 1.44 µM; Ki (D(2) dopamine receptor): 0.963 µM; deltaT (Mus musculus [6]): 0.4 °C; deltaT (Mus musculus [7]): -0.2 °C; deltaT (Mus musculus [8]): 0.4 °C; deltaT (Mus musculus [9]): 0.5 °C; deltaT (Mus musculus [10]): 0.3 °C; deltaT (Mus musculus [11]): 0.2 °C; deltaT (Mus musculus [12]): 0.2 °C; deltaT (Mus musculus [13]): 0.1 °C; deltaT (Mus musculus [17]): -1.2 °C; deltaT (Mus musculus [18]): -1.2 °C; deltaT (Mus musculus [19]): -1.3 °C; deltaT (Mus musculus [20]): -1.3 °C; half-life at 1 µM [16]: 5.53 min
0.209 µM	0.008 µM	O=c1c(-c2ccccc2)c2ccccn2c(=O)n1CCCCN1CCCC(c2c[nH]c3ccc(F)cc23)C1 (stereo not given)	
0.333 µM	0.173 µM	COc1ccc2[nH]cc(C3CCCN(CCCCn4c(=O)c(-c5ccc(C)cc5)c5ccccn5c4=O)C3)c2c1 (stereo not given)	
0.022 µM	0.068 µM	O=c1c(-c2ccccc2)c2ccccn2c(=O)n1CCCCN1CCCC(c2c[nH]c3ccccc23)C1 (stereo not given)	Ki [3]: 0.433 µM; Ki [4]: 0.435 µM; Ki [5]: 1.11 µM; Ki (D(2) dopamine receptor): 17.7 µM; deltaT (Mus musculus [6]): -0.1 °C; deltaT (Mus musculus [7]): -0.9 °C; deltaT (Mus musculus [8]): -0.4 °C; deltaT (Mus musculus [9]): -0.3 °C; deltaT (Mus musculus [10]): -0.5 °C; deltaT (Mus musculus [11]): 0.1 °C; deltaT (Mus musculus [12]): -0.8 °C; deltaT (Mus musculus [13]): 0.2 °C; deltaT (Mus musculus [14]): 0 °C; deltaT (Mus musculus [15]): 0.1 °C; Activity (Mus musculus [21]): inactive; half-life at 1 µM [16]: 6.12 min
0.155 µM	0.086 µM	O=c1c(-c2ccc(Cl)cc2)c2ccccn2c(=O)n1CCCCN1CCCC(c2c[nH]c3ccc(F)cc23)C1 (stereo not given)	
